{"source": "ChEMBL document CHEMBL1275452", "about": "“Epidemiological cutoffs and cross-resistance to azole drugs in Aspergillus fumigatus” (2008)", "type_in_all_cases": "functional", "key": {"Aspergillus fumigatus [1]": {"tested_on": "Aspergillus fumigatus", "assay": "Antimicrobial activity against azole-resistant Aspergillus fumigatus harboring G54V, G54E, G54R and G54W mutation in cyp51A gene after 48 hrs by microdilution method", "in_short": "(§1)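 EUCAST broth microdilution in RPMI 1640 supplemented to 2% glucose. Inoculum 2 × 105 to 5 × 10^5 CFU/ml, spores counted in a hematocytometer. MIC read at 48 h as the concentration giving complete inhibition of visual growth. Strains with itraconazole MICs of ≥8 mg/liter were tested at least twice on different days (2 to 11 times). Values are geometric means of MICs. QC strain ATCC 204305 was included.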"}, "Aspergillus fumigatus [2]": {"tested_on": "Aspergillus fumigatus", "assay": "Antimicrobial activity against azole-resistant Aspergillus fumigatus harboring M220V, M220K, M220T and M220I mutation in cyp51A gene after 48 hrs by microdilution method", "in_short": "as §1"}, "Aspergillus fumigatus [3]": {"tested_on": "Aspergillus fumigatus", "assay": "Antimicrobial activity against azole-resistant Aspergillus fumigatus harboring Tandem repeat-L98H (TR) mutation in cyp51A gene after 48 hrs by microdilution method", "in_short": "as §1"}, "Aspergillus fumigatus [4]": {"tested_on": "Aspergillus fumigatus", "assay": "Antimicrobial activity against azole-susceptible Aspergillus fumigatus after 48 hrs by microdilution method", "in_short": "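EUCAST broth microdilution on clinical isolates, RPMI 1640 with glucose to 2%. Inoculum 2 × 105 to 5 × 10^5 CFU/ml, counted as spores in a hematocytometer. MIC read at 48 h as the lowest concentration giving complete inhibition of visual growth. Strains with itraconazole MIC ≤1 mg/liter tested once, some at least twice. Values summarised as geometric means; QC strain ATCC 204305 run alongside.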"}}, "data": [{"molecule": "C[C@@H](c1ncncc1F)[C@](O)(Cn1cncn1)c1ccc(F)cc1F", "note": "[VORICONAZOLE]", "values": [{"measurement": "MIC", "setting": "Aspergillus fumigatus [1]", "value": 0.42, "unit": "mg/L"}, {"measurement": "MIC", "setting": "Aspergillus fumigatus [2]", "value": 1, "unit": "mg/L"}, {"measurement": "MIC", "setting": "Aspergillus fumigatus [3]", "value": 3.7, "unit": "mg/L"}, {"measurement": "MIC", "setting": "Aspergillus fumigatus [4]", "value": 0.53, "unit": "mg/L"}, {"measurement": "MIC90", "setting": "Aspergillus fumigatus [4]", "value": 1, "unit": "mg/L"}]}, {"molecule": "C[C@@H](c1nc(-c2ccc(C#N)cc2)cs1)[C@](O)(Cn1cncn1)c1ccc(F)cc1F", "note": "[RAVUCONAZOLE]", "values": [{"measurement": "MIC", "setting": "Aspergillus fumigatus [1]", "value": 0.32, "unit": "mg/L"}, {"measurement": "MIC", "setting": "Aspergillus fumigatus [2]", "value": 1.85, "unit": "mg/L"}, {"measurement": "MIC", "setting": "Aspergillus fumigatus [3]", "value": 6.8, "unit": "mg/L"}, {"measurement": "MIC", "setting": "Aspergillus fumigatus [4]", "value": 0.6, "unit": "mg/L"}, {"measurement": "MIC90", "setting": "Aspergillus fumigatus [4]", "value": 1, "unit": "mg/L"}]}, {"molecule": "CCC(C)n1ncn(-c2ccc(N3CCN(c4ccc(OCC5COC(Cn6cncn6)(c6ccc(Cl)cc6Cl)O5)cc4)CC3)cc2)c1=O", "note": "(stereo not given) [ITRACONAZOLE]", "values": [{"measurement": "MIC", "setting": "Aspergillus fumigatus [1]", "value": 16, "unit": "mg/L"}, {"measurement": "MIC", "setting": "Aspergillus fumigatus [2]", "value": 16, "unit": "mg/L"}, {"measurement": "MIC", "setting": "Aspergillus fumigatus [3]", "value": 16, "unit": "mg/L"}, {"measurement": "MIC", "setting": "Aspergillus fumigatus [4]", "value": 0.32, "unit": "mg/L"}, {"measurement": "MIC90", "setting": "Aspergillus fumigatus [4]", "value": 0.5, "unit": "mg/L"}]}, {"molecule": "CC[C@@H]([C@H](C)O)n1ncn(-c2ccc(N3CCN(c4ccc(OC[C@@H]5CO[C@@](Cn6cncn6)(c6ccc(F)cc6F)C5)cc4)CC3)cc2)c1=O", "note": "[POSACONAZOLE]", "values": [{"measurement": "MIC", "setting": "Aspergillus fumigatus [1]", "value": 1.6, "unit": "mg/L"}, {"measurement": "MIC", "setting": "Aspergillus fumigatus [2]", "value": 0.65, "unit": "mg/L"}, {"measurement": "MIC", "setting": "Aspergillus fumigatus [3]", "value": 0.68, "unit": "mg/L"}, {"measurement": "MIC", "setting": "Aspergillus fumigatus [4]", "value": 0.08, "unit": "mg/L"}, {"measurement": "MIC90", "setting": "Aspergillus fumigatus [4]", "value": 0.125, "unit": "mg/L"}]}]}
